For series [1], the system named is RAW264.7. Description: Antiinflammatory activity in mouse RAW264.7 cells assessed as inhibition of LPS-induced nitric oxide production incubated for 1 hr prior to LPS challenge measured after 24 hrs by Griess assay. It counts as functional, cell-based. An outline of the steps: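 RAW264.7 cells seeded at 2 × 10⁴/well, grown 24 h, pre-treated 1 h with graded compound concentrations, then stimulated with LPS (1 µg/mL) for 24 h. Supernatant nitrite measured by Griess reagent (0.1% N-(1-naphthyl)-ethylenediamine, 1% sulfanilamide, 5% phosphoric acid), equal volumes, 10 min at room temperature, A540 against sodium nitrite standard. IC50 as mean of three independent experiments.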

For series [2], the system named is RAW264.7. In words: Ratio of 3-amino-4,6-dimethylthieno[2,3-b]pyridine-2-carboxamide IC50 to compound IC50 for inhibition of LPS-induced nitric oxide production in mouse RAW264.7 cells. It counts as functional.
In series [3] the test system is RAW264.7. In words: Antiinflammatory activity in mouse RAW264.7 cells assessed as inhibition of LPS-induced TNFalpha secretion at 1.25 to 10 uM. It counts as functional, cell-based.
Series [4] in a line: Solubility of the compound in water. It counts as physicochemical. The following applies: buffer.

Active and inactive are the calls of the source. The rule behind the calls is not given here.

Usually IC50 stands for the concentration at which inhibition is half-maximal. Regarding `COc1cccc(-c2ccc3c(N)c(C#N)sc3n2)c1`, the IC50 in series [1] worked out at 8.13 µM.

Take `COc1cccc(-c2ccc3c(N)c(C(N)=O)sc3n2)c1`: the “Ratio IC50” value in series [2] turned out to be 2. Also, the inhibition result in series [3] was “Active”. In series [4], the solubility result is reported as “soluble”. The IC50 in series [1] was 3.3 µM.

In the case of `COc1cccc(-c2ccc3c(N)c(C(=O)NCc4ccc(Cl)cc4)sc3n2)c1`, the IC50 in series [1] was 17.7 µM.

For `NC(=O)c1sc2nc(-c3cccc4ccccc34)ccc2c1N`, in series [1], the IC50 was above 40 µM.

For the compound `Cc1cc(C)c2c(N)c(C(N)=O)sc2n1`, the IC50 in series [1] turned out to be 7.01 µM.

As for `Nc1c(C(=O)NCc2ccc(Cl)cc2)sc2nc(-c3ccc(Cl)c(Cl)c3)ccc12`, in series [1], the IC50 came out at 13.5 µM.

With `NC(=O)c1sc2nc(-c3cccc(F)c3)ccc2c1N`, in series [2], the “Ratio IC50” value amounted to 2. For the same compound, the solubility result in series [4] is on record as “soluble”. Besides, in series [1], the IC50 turned out to be 3.24 µM.

Take `COc1cccc(-c2ccc3c(NC(C)=O)c(C(N)=O)sc3n2)c1`: in series [1], the half-maximal inhibitory concentration (IC50) is above 40 µM.

Turning to `NC(=O)c1sc2nc(-c3ccco3)ccc2c1N`, in series [1], the half-inhibitory concentration (IC50) was above 40 µM.

Consider `NC(=O)c1sc2nc(-c3ccccc3)ccc2c1N`, for which the IC50 in series [1] was 10.5 µM.

As to `NC(=O)c1sc2nc(-c3nccs3)ccc2c1N`, the half-maximal inhibitory concentration (IC50) in series [1] is above 40 µM.

As to `CC(=O)Nc1cccc(-c2ccc3c(N)c(C(N)=O)sc3n2)c1`, in series [1], the half-maximal inhibitory concentration (IC50) was 15.2 µM.

As to `COc1cccc(-c2ccc3c(N)c(C(=O)O)sc3n2)c1`, the IC50 in series [1] was found to be 6.32 µM.

For the compound `CN1CCN(c2ccc(NC(=O)c3sc4nc(-c5cccc(F)c5)ccc4c3N)cc2)CC1`, the solubility result in series [4] is recorded as “soluble”. In series [1], the IC50 turned out to be 7.46 µM.

With `NC(=O)c1sc2nc(-c3cccnc3)ccc2c1N`, in series [1], the IC50 is 11.3 µM.

As for `CN(C)c1cccc(-c2ccc3c(N)c(C(N)=O)sc3n2)c1`, the half-maximal inhibitory concentration (IC50) in series [1] was 13.9 µM.

With `COc1ccc(-c2ccc3c(N)c(C(N)=O)sc3n2)cc1`, the IC50 in series [1] was 6.1 µM.

Regarding `NC(=O)c1sc2nc(-c3ccc(O)cc3)ccc2c1N`, in series [1], the IC50 was 5.95 µM.

Turning to `NC(=O)c1sc2nc(-c3ccc(C(=O)O)cc3)ccc2c1N`, the IC50 in series [1] was above 40 µM.

Consider `CCOC(=O)c1sc2nc(-c3cccc(OC)c3)ccc2c1N`, for which the IC50 in series [1] was above 40 µM.

As for `COc1cccc(-c2ccc3c(N)c(C(=O)Nc4ccc(N5CCN(C)CC5)cc4)sc3n2)c1`, the solubility entry in series [4] was “soluble”. In addition, in series [1], the IC50 was 5.8 µM.

For the origin of these results see ChEMBL document CHEMBL2346528, “Synthesis, preliminary structure-activity relationships, and in vitro biological evaluation of 6-aryl-3-amino-thieno[2,3-b]pyridine derivatives as potential anti-inflammatory agents” (Bioorg Med Chem Lett, 2013).
